According to ChEMBL document CHEMBL1158382 (Eur J Med Chem, 2009):

Assays:
Rattus norvegicus [1] = assay: Gastrointestinal toxicity in Albino rat assessed ulcer index at 300 umol/kg, po; conditions: in vivo
Rattus norvegicus [2] = assay: Antiinflammatory activity in Albino rat assessed as inhibition of carrageenan-induced paw edema at 300 umol/kg, po administered 1 hr before carrageenan challenge and measured 3 hrs after carrageenan challenge
Mus musculus = assay: Analgesic activity in Albino mouse assessed as inhibition of acetic acid-induced writhing at 300 umol/kg, po administered 1 hr before acetic acid challenge and measured 10 mins after acetic acid challenge; format: functional
Outline: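 Mice of both sexes (18–23 g) dosed orally as a suspension in 5% Arabic gum in saline; vehicle controls got an equal volume. Acetic acid 0.6% (0.1 mL/10 g) given i.p. 1 h later. Constrictions per animal counted for 20 min, starting 10 min after the injection. Value is % inhibition of constrictions versus vehicle group, mean ± SEM, N = 8–10.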

[3] = Ratio of IC50 for COX1 to IC50 for COX2

| Compound | UI (Rattus norvegicus [1]) | inhibition in vivo at 300 µmol/kg (Rattus norvegicus [2]) [%] | inhibition in vivo at 300 µmol/kg (Mus musculus) [%] | Ratio IC50 [3] |
| --- | --- | --- | --- | --- |
| CCCCNC(=O)CC1=C(C)/C(=C/c2ccc(S(C)(=O)=O)cc2)c2ccc(F)cc21 | 2 | 7 | 35 |  |
| Cc1ccc(Cl)c(Nc2ccccc2C(=O)NOCc2ccc([N+](=O)[O-])cc2)c1Cl |  |  |  | 273 |
| CC1=C(CC(=O)O)c2cc(F)ccc2/C1=C\c1ccc(S(C)(=O)=O)cc1 [EXISULIND] |  | 48 | 34 |  |
| CC1=C(CC(=O)Nc2ccccc2)c2cc(F)ccc2/C1=C\c1ccc(S(C)(=O)=O)cc1 | 0 | 12 | 19 |  |
| CCN(CC)C(=O)CC1=C(C)/C(=C/c2ccc(S(C)(=O)=O)cc2)c2ccc(F)cc21 | 1 | 27 | 14 |  |
| CC1=C(CC(=O)O)c2cc(F)ccc2/C1=C\c1ccc([S+](C)[O-])cc1 (configuration not stated) |  | 67 | 49 |  |
| CC1=C(CC(=O)N2CCSCC2)c2cc(F)ccc2/C1=C\c1ccc(S(C)(=O)=O)cc1 | 4 | 11 | 48 |  |
| COc1ccc2c(c1)c(CC(=O)Nc1cccnc1)c(C)n2C(=O)c1ccc(Cl)cc1 |  |  |  | 1300 |
| CC1=C(CC(=O)N2CCCCC2)c2cc(F)ccc2/C1=C\c1ccc(S(C)(=O)=O)cc1 | 0 | 19 | 36 |  |
| Cc1ccc(Cl)c(Nc2ccccc2C(=O)O)c1Cl |  |  |  | 0.72 |
| Cc1ccc(-c2cc(C(F)(F)F)nn2-c2ccc(S(N)(=O)=O)cc2)cc1 [CELECOXIB] |  | 35 | 56 |  |
| CCNC(=O)CC1=C(C)/C(=C/c2ccc(S(C)(=O)=O)cc2)c2ccc(F)cc21 | 0 | 27 | 59 |  |
| CCCNC(=O)CC1=C(C)/C(=C/c2ccc(S(C)(=O)=O)cc2)c2ccc(F)cc21 | 1.4 | 20 | 39 |  |
| Cc1ccc(Cl)c(Nc2ccccc2C(=O)NCCCCl)c1Cl |  |  |  | 40 |
| Cc1ccc(Cl)c(Nc2ccccc2C(=O)NCCOc2ccccc2)c1Cl |  |  |  | 440 |
| CNC(=O)CC1=C(C)/C(=C/c2ccc([S+](C)[O-])cc2)c2ccc(F)cc21 (configuration not stated) |  |  | 6 |  |
| COC(=O)CC1=C(C)/C(=C/c2ccc(S(C)(=O)=O)cc2)c2ccc(F)cc21 | 0 | 15 | 21 |  |
| CC1=C(CC(=O)N2CCOCC2)c2cc(F)ccc2/C1=C\c1ccc(S(C)(=O)=O)cc1 | 0 | 4 | 22 |  |
| CNC(=O)CC1=C(C)/C(=C/c2ccc(S(C)(=O)=O)cc2)c2ccc(F)cc21 | 0 | 35 | 43 |  |
